The IC50 is the point on the concentration scale where inhibition reaches its midpoint. Low values mean inhibition by little substance, high ones a need for much substance.

Molecules are shown by their SMILES. ≈ marks a conversion by molar mass, not a printed value.

For test [1], the system named is B16-F10. The test can be described thus: The inhibition concentration of B16-F10 cell growth after 72 hours. In kind it is functional, cell-based. To be noted: Mus musculus, B16-F10, 72 h. A digest of the protocol:
(§1)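 Panel of human colon lines (HCT-116, etoposide sensitive; HCT/VP35, acquired-resistant; MOSER, inherently resistant) and mouse melanoma B16-F10. Viability is read by crystal violet protein stain, or by XTT vital stain for some HCT/VP35 and HCT-116 runs. IC50 is the dose reducing cell growth by 50% after 72 h versus controls. Values are averages of at least two runs.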

Test [2] concerns HCT cell line. The test can be described thus: The inhibition concentration against etoposide resistant HCT/VP35 cell growth after 72 hours. It counts as functional, cell-based. To be noted: Homo sapiens. A digest of the protocol:
as §1

Test [3] is filed under the species Homo sapiens. The test can be described thus: The inhibition concentration of MOSER cell growth after 72 hours. It counts as functional. A digest of the protocol:
as §1

Test [4] concerns Mus musculus. The test is described as follows: Anti-P388 Leukemia activity administered 150 mg/kg intraperitoneally, expressed as percent of the median survival time. In kind it is functional. To be noted: route intraperitoneal. A digest of the protocol:
(§2)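 P388 leukemia-bearing mice given drug ip on days 1 and 5, with dose expressed per injection. T/C is the median survival time of treated mice as a percent of saline-treated controls. Long-term survivors are mice alive out of total on day 30, when the experiment ended.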

Test [5] has as its system Mus musculus. The test is described as follows: Anti-P388 Leukemia activity administered 30 mg/kg intraperitoneally, expressed as percent of the median survival time. In kind it is functional. To be noted: route intraperitoneal. A digest of the protocol: as §2
Test [6] can be described thus: Inhibitory selectivity against HCT/VP35 and HCT116 cell growth after 72 hours. It counts as functional, HCT-116. A digest of the protocol:
(§3)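 Ratio of the HCT/VP35 IC50 to the HCT-116 IC50, as a measure of overcoming acquired etoposide resistance. The IC50 is the dose giving 50% growth reduction after 72 h versus controls, read by crystal violet or XTT stain. Values are averages of at least two runs.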

Test [7] deals with B16-F10. The test can be described thus: In vitro inhibitory concentration against B16-F10 cell growth after 72 hours. Conditions: Mus musculus, B16-F10, 72 h. It counts as functional, cell-based. A digest of the protocol: as §1
The test system of test [8] is HCT-116. The test is described as follows: In vitro inhibitory concentration against etoposide sensitive HCT116 cell growth after 72 hours. It counts as functional, cell-based. Conditions: Homo sapiens, HCT-116, 72 h. A digest of the protocol:
as §1

The subject of test [9] is HCT cell line. The test can be described thus: In vitro inhibitory concentration against etoposide resistant HCT/VP35 cell growth after 72 hours. It counts as functional, cell-based. To be noted: Homo sapiens. A digest of the protocol:
as §1

The species named for test [10] is Homo sapiens. The test can be described thus: In vitro inhibitory concentration against MOSER cell growth after 72 hours. It counts as functional. A digest of the protocol: as §1
Test [11] concerns Mus musculus. The test can be described thus: Percent median survival time (T/C) of mice when administered intraperitoneally at dose 20 mg/kg. In kind it is functional. Conditions: route intraperitoneal. A digest of the protocol:
as §2

For test [12], the system named is Mus musculus. The test can be described thus: Percent median survival time (T/C) of mice when administered intraperitoneally at dose 40 mg/kg. It counts as functional. Conditions: route intraperitoneal. A digest of the protocol: as §2
Test [13] concerns Mus musculus. The test is described as follows: Percent median survival time (T/C) of mice when administered intraperitoneally at dose 80 mg/kg. In kind it is functional. Conditions: route intraperitoneal. A digest of the protocol: as §2
For test [14], the system named is Mus musculus. The test is described as follows: Number of long time survivors (mice alive/total) when administered intraperitoneally at dose 60 mg/kg when tested in 4 mice. In kind it is functional. Conditions: route intraperitoneal. A digest of the protocol: as §2
Test [15] concerns Mus musculus. The test is described as follows: Number of long time survivors (mice alive/total) when administered intraperitoneally at dose 80 mg/kg when tested in 4 mice. In kind it is functional. To be noted: route intraperitoneal. A digest of the protocol:
as §2

Test [16] concerns Mus musculus. The test is described as follows: Maximum percent median survival time of mice when administered intraperitoneally at dose 60 mg/kg. In kind it is functional. To be noted: route intraperitoneal.
Test [17] has as its system HCT-116. The test is described as follows: The inhibition concentration against etoposide sensitive HCT116 cell growth after 72 hours. In kind it is functional, cell-based. Conditions: Homo sapiens, HCT-116, 72 h. A digest of the protocol: as §1
Test [18] deals with Mus musculus. The test can be described thus: Anti-P388 Leukemia activity administered 200 mg/kg intraperitoneally, expressed as percent of the median survival time. In kind it is functional. To be noted: route intraperitoneal. A digest of the protocol: as §2
Test [19] relates to Mus musculus. The test can be described thus: Anti-P388 Leukemia activity administered 50 mg/kg intraperitoneally, expressed as percent of the median survival time. It counts as functional. Conditions: route intraperitoneal. A digest of the protocol: as §2
The nature of test [20]: Inhibitory selectivity against HCT/VP35 and HCT116 cell growth after 72 hr IC50 value for etoposide in the parenthesis. It counts as functional, HCT-116. A digest of the protocol:
as §3

In test [21] the test system is Mus musculus. The test can be described thus: Percent median survival time (T/C) of mice when administered intraperitoneally at dose 120 mg/kg. It counts as functional. To be noted: route intraperitoneal. A digest of the protocol:
as §2

On to `COc1cc(OC)cc([C@@H]2c3cc4c(cc3[C@@H](O[C@@H]3O[C@@H]5CO[C@@H](C)O[C@H]5[C@H](O)[C@H]3O)[C@H]3COC(=O)[C@H]23)OCO4)c1`, for which the IC50 was 25 mg/L (≈ 43.7 µM) in the test on B16-F10 [1], 3.4 mg/L (≈ 5.94 µM) in the test on HCT cell line [2] and 45.5 mg/L (≈ 79.5 µM) in the test listed under Homo sapiens [3]. Moreover, the T/C is 175 with Mus musculus [4] and 125 in the test with Mus musculus [5]. The compound also returned a Selectivity in [6] of 0.47.
Consider `COc1cc([C@@H]2c3cc4c(cc3[C@@H](O[C@@H]3O[C@@H]5CO[C@@H](C)O[C@H]5[C@H](O)[C@H]3O)[C@H]3COC(=O)[C@H]23)OCO4)ccc1O`, for which the half-inhibitory concentration (IC50) was determined as 20.1 mg/L (≈ 36 µM) in the test with B16-F10 [7], 15.4 mg/L (≈ 27.6 µM) in the test on HCT-116 [8], 5.4 mg/L (≈ 9.67 µM) in the test on HCT cell line [9] and 46.5 mg/L (≈ 83.3 µM) in the test filed under Homo sapiens [10]. Also, the T/C in the test with Mus musculus [11] amounted to 190; with Mus musculus [12], 245. The same compound returned a Selectivity in [6] of 12.3.
Turning to `COC1=CC([C@@H]2c3cc4c(cc3[C@@H](O[C@@H]3O[C@@H]5CO[C@@H](C)O[C@H]5[C@H](O)[C@H]3O)[C@H]3COC(=O)[C@@H]32)OCO4)=CC(=O)C1=O`, the T/C with Mus musculus [12] is 274; with Mus musculus [13], greater than 621. In addition, the results for the LTS with Mus musculus [14] and in the test with Mus musculus [15] were 2 and 3, respectively. Further, the “Max T/C” value in the test with Mus musculus [16] was greater than 595.
In the case of `C[C@@H]1OC[C@H]2O[C@@H](O[C@@H]3c4cc5c(cc4[C@@H](c4ccc(O)cc4)[C@H]4C(=O)OC[C@@H]43)OCO5)[C@H](O)[C@@H](O)[C@@H]2O1`, the 50% inhibitory concentration (IC50) in the test with B16-F10 [1] was 43.4 mg/L (≈ 82.1 µM); in the test with HCT-116 [17] it was 62.7 mg/L (≈ 119 µM); in the test with HCT cell line [2] it was 85.1 mg/L (≈ 161 µM); in the test listed under Homo sapiens [3] it was 42.9 mg/L (≈ 81.2 µM). Moreover, the T/C stood at 175 in the test with Mus musculus [18] and 145 with Mus musculus [19]. Further, the Selectivity in test [20] stood at 1.4.
`COc1cc([C@@H]2c3cc4c(cc3[C@@H](O[C@@H]3O[C@@H]5CO[C@@H](C)O[C@H]5[C@H](O)[C@H]3O)[C@H]3COC(=O)[C@H]23)OCO4)cc(OC)c1O` [ETOPOSIDE]: in the test on Mus musculus [21], the T/C came out at 447.
